Publication PMC5663466 (Journal of proteome research, 2017)

Columns and labels:
[1] = system: tyrosine and serine/threonine kinases; conditions: cited from earlier work
[2] = system: protein and lipid kinases in HeLa cell lysate; assay: Affinity pulldown-soluble competition in duplex SILAC-labeled HeLa cell lysate; type: binding, human; conditions: 50 μM soluble competitor against affinity matrix 7
Outline: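 HeLa cells SILAC-labelled for ≥5 doublings in Lys/Arg-free DMEM with 10% dialysed FBS, 200 μg/ml proline and 0.2 mM light or heavy Lys/Arg, then lysed in modified RIPA buffer. Lysate (300 μg, 2 mg/ml) was pre-incubated 20 min at 4°C with DMSO or test compound (1% DMSO final), then pulled down 3 h at 4°C. SILAC channel beads were combined after washing, digested on-bead with LysC then trypsin, and run as single-shot nanoLC-MS/MS.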

Row | Compound | number of tyrosine and serine/threonine kinases inhibited [1] | number of protein and lipid kinases with specific interaction [2]
1 | Cc1nc(Nc2ncc(C(=O)Nc3c(C)cccc3Cl)s2)cc(N2CCN(CCO)CC2)n1 [dasatinib] | over 30 | 
2 | COc1cc2c(Oc3ccc(NC(=O)C4(C(=O)Nc5ccc(F)cc5)CC4)cc3F)ccnc2cc1OCCCN1CCOCC1 [foretinib] |  | 29
